pIC50: −log10 of the molar value.
Tests used:
NCI-H460 [1] = experiment: Growth inhibition of human NCI-H460 cells at 10 uM after 48 hrs by WST-8 assay; format: functional; settings: NCI-H460, 48 h, read-out: GI
In short: (§1)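 ATCC cells kept in DMEM with 10% FBS and antibiotics at 37 °C, 5% CO2. Seeded 5×10^3/well, incubated overnight, then treated with compound for 48 h against a DMSO vehicle control (≤0.1%). CCK-8 (WST-8) reduction by live-cell dehydrogenases read at 450 nm (corrected 650 nm) after 4 h at 37 °C. Viable cells expressed as % of the DMSO control.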

HCT-116 [2] = experiment: Growth inhibition of human HCT116 cells at 10 uM after 48 hrs by WST-8 assay; format: functional; settings: HCT-116, 48 h, read-out: GI; in short: as §1
ACHN [3] = experiment: Growth inhibition of human ACHN cells at 10 uM after 48 hrs by WST-8 assay; format: functional; settings: read-out: GI; in short: as §1
Calu-1 [4] = experiment: Growth inhibition of human Calu1 cells at 10 uM after 48 hrs by WST-8 assay; format: functional; settings: Calu-1, 48 h, read-out: GI; in short: as §1
PANC-1 [5] = experiment: Growth inhibition of human PANC1 cells at 10 uM after 48 hrs by WST-8 assay; format: functional; settings: PANC-1, 48 h, read-out: GI; in short: as §1
PANC-1 [6] = experiment: Cytotoxicity against human PANC1 cells after 48 hrs by WST-8 assay; format: functional, cell-based; settings: PANC-1, 48 h
In short: (§2)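 ATCC cells kept in DMEM with 10% FBS, penicillin/streptomycin at 37 °C, 5% CO2. Seeded 5×10^3/well and left overnight, then exposed to a range of concentrations with DMSO vehicle (≤0.1%) as control. After 48 h, CCK-8 (WST-8) was added for 4 h at 37 °C and A450 read, corrected to 650 nm. Viability is % of DMSO control. IC50 was taken from log cytotoxicity curves.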

HCT-116 [7] = experiment: Cytotoxicity against human HCT116 cells after 48 hrs by WST-8 assay; format: functional, cell-based; settings: HCT-116, 48 h; in short: as §2
MCF-10A = experiment: Cytotoxicity against human MCF10A cells after 48 hrs by WST-8 assay; format: cell-based; in short: as §2
ACHN [8] = experiment: Cytotoxicity against human ACHN cells after 48 hrs by WST-8 assay; format: functional, cell-based; in short: as §2
NCI-H460 [9] = experiment: Cytotoxicity against human NCI-H460 cells after 48 hrs by WST-8 assay; format: functional, cell-based; settings: NCI-H460, 48 h; in short: as §2
Calu-1 [10] = experiment: Cytotoxicity against human Calu1 cells after 48 hrs by WST-8 assay; format: functional, cell-based; settings: Calu-1, 48 h; in short: as §2

Row | SMILES | inhibition of growth at 10 µM (NCI-H460 [1]) | inhibition of growth at 10 µM (HCT-116 [2]) | inhibition of growth at 10 µM (ACHN [3]) | inhibition of growth at 10 µM (Calu-1 [4]) | inhibition of growth at 10 µM (PANC-1 [5]) | pIC50 (PANC-1 [6]) | pIC50 (HCT-116 [7]) | pIC50 (MCF-10A) | pIC50 (ACHN [8]) | pIC50 (NCI-H460 [9]) | pIC50 (Calu-1 [10])
1 | CCC(c1c(O)c(C(=O)CC(C)C)c(O)c(C(=O)CC(C)C)c1O)c1c(O)c(C(=O)CC(C)C)c(O)c(C(=O)CC(C)C)c1O | 10% | 22% | 0% | 10% | 0% | – | – | – | – | – | –
2 | CC(C)CC(=O)c1c(O)c(C(=O)CC(C)C)c(O)c(C(c2cccs2)c2c(O)c(C(=O)CC(C)C)c(O)c(C(=O)CC(C)C)c2O)c1O | 54% | 57% | 50% | 62% | 60% | 5.07 | 5.05 | < 4.52 | < 5.00 | 5.04 | 5.05
3 | CC(C)CC(=O)c1c(O)c(C(=O)CC(C)C)c(O)c(C(c2ncc[nH]2)c2c(O)c(C(=O)CC(C)C)c(O)c(C(=O)CC(C)C)c2O)c1O | 15% | 0% | 0% | 11% | 0% | – | – | – | – | – | –
4 | CC(C)CC(=O)c1c(O)c(C=O)c(O)c(C(c2cc3ccccc3o2)c2c(O)c(C=O)c(O)c(C(=O)CC(C)C)c2O)c1O | 5% | 11% | 6% | 2% | 0% | – | – | – | – | – | –
5 | CC(C)CC(=O)c1c(O)c(C(=O)CC(C)C)c(O)c(C(c2c(O)c(C(=O)CC(C)C)c(O)c(C(=O)CC(C)C)c2O)c2cccc3ccccc23)c1O | 26% | 0% | 6% | 15% | 17% | – | – | – | – | – | –
6 | CC(C)CC(=O)c1c(O)c(C=O)c(O)c(Cc2c(O)c(C=O)c(O)c(C(=O)CC(C)C)c2O)c1O | 0% | 9% | 35% | 29% | 15% | – | – | – | – | – | –
7 | CC(C)CC(=O)c1c(O)c(Cc2c(O)c(C(=O)CC(C)C)c(O)c(C(=O)CC(C)C)c2O)c(O)c(C(=O)CC(C)C)c1O | 3% | 1% | 35% | 7% | 0% | – | – | – | – | – | –
8 | CC(C)CC(=O)c1c(O)c(C=O)c(O)c(C(c2ccncc2)c2c(O)c(C=O)c(O)c(C(=O)CC(C)C)c2O)c1O | 0% | 0% | 21% | 17% | 5% | – | – | – | – | – | –
9 | CC(C)CC(=O)c1c(O)cc(O)c(C(=O)CC(C)C)c1O | 46% | 55% | 30% | 0% | 0% | – | – | – | – | – | –
10 | CC(=O)c1c(O)c(C(C)=O)c(O)c(C(C)c2c(O)c(C(C)=O)c(O)c(C(C)=O)c2O)c1O | 0% | 3% | 19% | 38% | 0% | – | – | – | – | – | –
11 | CC(=O)c1c(O)c(C(C)=O)c(O)c(C(c2ccccc2)c2c(O)c(C(C)=O)c(O)c(C(C)=O)c2O)c1O | 29% | 0% | 29% | 47% | 0% | – | – | – | – | – | –
12 | CC(C)CC(=O)c1c(O)c(C(=O)CC(C)C)c(O)c(C(c2c(O)c(C(=O)CC(C)C)c(O)c(C(=O)CC(C)C)c2O)C2CCCCC2)c1O | 29% | 0% | 14% | 18% | 0% | – | – | – | – | – | –
13 | CC(=O)c1c(O)c(C(C)=O)c(O)c(C(c2cccs2)c2c(O)c(C(C)=O)c(O)c(C(C)=O)c2O)c1O | 54% | 55% | 57% | 0% | 64% | 5.03 | 5.00 | < 4.52 | 5.04 | 5.05 | 5.01
14 | CC(C)CC(=O)c1c(O)c(C=O)c(O)c(C(c2ccc(-c3ccccc3)cc2)c2c(O)c(C=O)c(O)c(C(=O)CC(C)C)c2O)c1O | 28% | 5% | 0% | 0% | 0% | – | – | – | – | – | –
15 | CC(C)CC(=O)c1c(O)c(C(=O)CC(C)C)c(O)c(C(C)c2c(O)c(C(=O)CC(C)C)c(O)c(C(=O)CC(C)C)c2O)c1O | 12% | 25% | 11% | 12% | 0% | – | – | – | – | – | –
16 | CC(C)CC(=O)c1c(O)cc(O)c(C=O)c1O | 58% | 57% | 52% | 59% | 50% | 5.07 | 5.01 | < 4.56 | 5.05 | 5.03 | 5.04
17 | CC(C)CC(=O)c1c(O)c(C(=O)CC(C)C)c(O)c(C(c2ccc(-c3ccccc3)cc2)c2c(O)c(C(=O)CC(C)C)c(O)c(C(=O)CC(C)C)c2O)c1O | 54% | 55% | 59% | 52% | 54% | 5.04 | 5.07 | < 4.58 | 5.05 | 5.08 | 5.10
18 | CC(C)CC(=O)c1c(O)c(C(=O)CC(C)C)c(O)c(C(c2cc3ccccc3s2)c2c(O)c(C(=O)CC(C)C)c(O)c(C(=O)CC(C)C)c2O)c1O | 54% | 65% | 54% | 54% | 59% | 5.01 | 5.01 | < 4.52 | 5.00 | 5.01 | 5.02
19 | CC(=O)c1c(O)c(C(C)=O)c(O)c(C(c2ccccn2)c2c(O)c(C(C)=O)c(O)c(C(C)=O)c2O)c1O | 0% | 11% | 12% | 24% | 0% | – | – | – | – | – | –
20 | CC(C)CC(=O)c1c(O)c(C=O)c(O)c(C(c2ccc(OCc3ccccc3)cc2)c2c(O)c(C=O)c(O)c(C(=O)CC(C)C)c2O)c1O | 49% | 48% | 44% | 30% | 6% | – | – | – | – | – | –
21 | CC(C)C(=O)c1c(O)c(Cc2c(O)c(C(=O)C(C)C)c(O)c(C(=O)C(C)C)c2O)c(O)c(C(=O)C(C)C)c1O | 25% | 6% | 30% | 16% | 12% | – | – | – | – | – | –
22 | CC(C)CC(=O)c1c(O)c(C=O)c(O)c(C(c2ncc[nH]2)c2c(O)c(C=O)c(O)c(C(=O)CC(C)C)c2O)c1O | 22% | 18% | 38% | 0% | 0% | – | – | – | – | – | –
23 | CC(=O)c1c(O)cc(O)c(C(C)=O)c1O | 25% | 0% | 44% | 0% | 0% | – | – | – | – | – | –
24 | CC(=O)c1c(O)c(Cc2c(O)c(C(C)=O)c(O)c(C(C)=O)c2O)c(O)c(C(C)=O)c1O | 0% | 8% | 46% | 39% | 22% | – | – | – | – | – | –
25 | CC(C)CC(=O)c1c(O)c(C(=O)CC(C)C)c(O)c(C(c2ccc3c(c2)Cc2ccccc2-3)c2c(O)c(C(=O)CC(C)C)c(O)c(C(=O)CC(C)C)c2O)c1O | 15% | 0% | 17% | 0% | 18% | – | – | – | – | – | –
26 | CC(C)CC(=O)c1c(O)c(C(=O)CC(C)C)c(O)c(C(c2cc3ccccc3o2)c2c(O)c(C(=O)CC(C)C)c(O)c(C(=O)CC(C)C)c2O)c1O | 37% | 20% | 7% | 56% | 0% | – | – | – | – | – | –
27 | CC(C)C(=O)c1c(O)cc(O)c(C(=O)C(C)C)c1O | 22% | 0% | 33% | 15% | 0% | – | – | – | – | – | –
28 | CC(C)CC(=O)c1c(O)c(C=O)c(O)c(C(c2ccc(C(F)(F)F)cc2C(F)(F)F)c2c(O)c(C=O)c(O)c(C(=O)CC(C)C)c2O)c1O | 5% | 14% | 0% | 6% | 0% | – | – | – | – | – | –

Source: ChEMBL document CHEMBL1955790, “One pot synthesis and anticancer activity of dimeric phloroglucinols” (Bioorg Med Chem Lett, 2012)
